One data set concerns the target native HSA (Homo sapiens, UniProt P02768). Nature of the data set: ITC titration of peptide into native HSA. Format: binding. As to conditions: 0.1 M sodium phosphate pH 7.4, 25 °C. In general terms: Isothermal titration calorimetry measures the heat released or taken up as one component is titrated into another.
The target of data set [1] is carbamylated HSA (cHSA-2) (Homo sapiens, UniProt P02768). Put plainly: ITC titration of peptide into cHSA-2. Format: binding.
For data set [2], the target named is carbamylated HSA (cHSA-1) (Homo sapiens, UniProt P02768). Nature of the data set: ITC titration of peptide into cHSA-1. The conditions noted are these: pH 7.4. Format: binding.
For data set [3], the target named is carbamylated HSA (cHSA-3) (Homo sapiens, UniProt P02768). Nature of the data set: ITC titration of peptide into cHSA-3. As to conditions: pH 7.4. The class given is binding.
A further data set relates to native Fgn (fibrinogen). Nature of the data set: ITC titration of peptide into native Fgn. As to conditions: peptide 0.21 mM into Fgn 4 μM, 0.1 M sodium phosphate pH 7.4, 25 °C. The class given is binding, bovine. Summed up: (§1)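 Bovine plasma fibrinogen was used either native or carbamylated by stirring 0.008 mM protein with 0.1 M sodium cyanate in 0.1 M phosphate pH 7.4 at room temperature for 2 days. Cell held 4 μM protein; peptide titrant was 0.21 mM; both were in 0.1 M sodium phosphate pH 7.4. 50 injections 200 s apart, 150 rpm, 25 °C. Dilution heat subtracted, independent-model fit, repeated at least twice.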

Data set [4] deals with T1, carbamylated fibrinogen (cFgn) (Bos taurus, UniProt P02672+P02676+P12799, DEL436-444).
T1 sequence (P02672 20-615): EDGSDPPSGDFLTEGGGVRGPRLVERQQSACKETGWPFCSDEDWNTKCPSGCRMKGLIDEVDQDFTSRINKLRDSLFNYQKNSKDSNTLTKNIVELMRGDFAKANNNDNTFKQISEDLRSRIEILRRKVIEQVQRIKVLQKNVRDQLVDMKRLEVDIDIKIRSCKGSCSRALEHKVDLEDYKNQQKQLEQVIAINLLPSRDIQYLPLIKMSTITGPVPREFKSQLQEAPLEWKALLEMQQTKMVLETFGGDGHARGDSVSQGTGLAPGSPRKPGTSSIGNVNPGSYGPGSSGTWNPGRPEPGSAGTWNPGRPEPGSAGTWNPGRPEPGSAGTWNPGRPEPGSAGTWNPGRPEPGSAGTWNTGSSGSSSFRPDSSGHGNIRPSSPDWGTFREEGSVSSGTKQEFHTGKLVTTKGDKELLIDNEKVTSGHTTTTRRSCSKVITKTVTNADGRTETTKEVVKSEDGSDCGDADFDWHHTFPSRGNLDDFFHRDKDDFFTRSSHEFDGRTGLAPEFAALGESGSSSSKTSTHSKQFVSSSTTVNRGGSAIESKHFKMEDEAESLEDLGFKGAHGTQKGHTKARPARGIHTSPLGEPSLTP
T1 sequence (P02676 1-468): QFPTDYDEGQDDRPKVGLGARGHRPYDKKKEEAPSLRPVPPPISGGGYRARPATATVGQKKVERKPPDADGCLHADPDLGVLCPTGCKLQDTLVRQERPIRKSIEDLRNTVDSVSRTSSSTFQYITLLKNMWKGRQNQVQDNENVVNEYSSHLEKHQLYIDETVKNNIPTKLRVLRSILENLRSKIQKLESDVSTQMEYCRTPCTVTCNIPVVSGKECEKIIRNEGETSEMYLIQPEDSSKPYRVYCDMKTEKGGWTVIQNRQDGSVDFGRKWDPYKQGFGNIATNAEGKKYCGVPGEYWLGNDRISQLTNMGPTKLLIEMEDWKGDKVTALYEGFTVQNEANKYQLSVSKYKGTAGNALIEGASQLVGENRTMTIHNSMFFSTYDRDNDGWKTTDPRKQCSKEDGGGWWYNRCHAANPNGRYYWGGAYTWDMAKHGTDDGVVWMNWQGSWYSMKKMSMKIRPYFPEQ
T1 sequence (P12799 25-435 limits assumed): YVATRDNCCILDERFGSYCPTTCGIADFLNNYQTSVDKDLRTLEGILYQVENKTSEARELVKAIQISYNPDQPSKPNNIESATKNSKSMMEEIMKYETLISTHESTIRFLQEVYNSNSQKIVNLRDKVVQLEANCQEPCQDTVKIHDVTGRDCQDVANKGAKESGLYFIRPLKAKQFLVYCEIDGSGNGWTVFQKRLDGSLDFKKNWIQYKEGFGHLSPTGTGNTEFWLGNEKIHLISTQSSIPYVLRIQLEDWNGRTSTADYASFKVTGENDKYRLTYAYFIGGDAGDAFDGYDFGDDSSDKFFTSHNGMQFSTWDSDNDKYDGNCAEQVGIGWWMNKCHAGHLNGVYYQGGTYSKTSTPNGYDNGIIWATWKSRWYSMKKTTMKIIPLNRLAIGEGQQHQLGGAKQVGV
Nature of the data set: ITC titration of peptide into cFgn. Format: binding, bovine. An outline of the steps: as §1

Data set [5] has as its target anti-Hcit (anti-carbamylation (homocitrulline) polyclonal antibody). Put plainly: ITC titration of peptide into anti-Hcit. Format: binding, rabbits. The conditions noted are these: peptide into solution containing only anti-Hcit, 25 °C, 0.01 M PBS pH 7.4 containing 50% glycerol and 0.02% NaN3 (control test).
The target in a further data set is cHSA (Homo sapiens, UniProt P02768). Put plainly: ITC titration of peptide into cHSA of different levels of carbamylation. Format: binding.
Chain of cHSA (P02768 25-609): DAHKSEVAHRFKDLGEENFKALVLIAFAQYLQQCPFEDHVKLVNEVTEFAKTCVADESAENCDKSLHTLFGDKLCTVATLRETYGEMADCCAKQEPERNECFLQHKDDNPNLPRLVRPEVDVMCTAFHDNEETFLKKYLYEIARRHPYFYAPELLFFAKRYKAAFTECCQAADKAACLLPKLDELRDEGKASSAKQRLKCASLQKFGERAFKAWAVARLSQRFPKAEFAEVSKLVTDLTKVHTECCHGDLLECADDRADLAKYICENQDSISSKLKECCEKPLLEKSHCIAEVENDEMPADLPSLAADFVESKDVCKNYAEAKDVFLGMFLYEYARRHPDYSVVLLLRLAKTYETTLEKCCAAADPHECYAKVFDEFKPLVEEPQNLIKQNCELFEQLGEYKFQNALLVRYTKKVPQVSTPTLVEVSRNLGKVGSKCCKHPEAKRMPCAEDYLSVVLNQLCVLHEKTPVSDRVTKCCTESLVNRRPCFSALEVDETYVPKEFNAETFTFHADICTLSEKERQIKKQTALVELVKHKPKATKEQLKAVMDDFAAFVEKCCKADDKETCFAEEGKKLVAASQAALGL
Data set [6] can be described thus: Water solubility of peptides. Format: physicochemical. The conditions noted are these: peptide excluded from synthesis for ITC; 'would be' marginally soluble.
Data set [7] deals with Carbamylated human serum albumin, Hcit% 2.7 (cHSA-2) (human) (UniProt P02768). Put plainly: ITC.
Data set [8] has as its target Anti-carbamylation (homocitrulline) polyclonal antibody (anti-Hcit) (rabbit). Put plainly: ITC.
Data set [9] has as its target Albumin from human serum (native HSA) (human, UniProt P02768 25-609). Put plainly: ITC.

“Also recorded” adds a separate entry of the source. Where no end group is shown, it is not given here.

Chain of Albumin from human serum (native HSA) (P02768 25-609): as above
Chain of native HSA (P02768 25-609): as above

Usually Kd stands for a measure of binding affinity in units of concentration. As to GSAARTISPSLL [cH2-p1], the “binding to HSA in words (ITC)” value on native HSA was “too weak to produce an obvious titration curve”. The “Kd to cHSA relative to Kd to native HSA” value in [1] (ITC, comparison with native HSA) is recorded as “almost 1 order of magnitude lower than its Kd to native HSA”. For the same molecule, the “binding affinity for cHSA versus HSA (ITC and ELISA)” value in [1] (both ITC and ELISA results) was “consistently higher binding affinity for cHSA than HSA”. The Kd was 97 µM in data set [1] (pH 7.4); 120 µM in [2]; 99 µM in data set [3]; 84 µM in [4]; 1000 µM in [5]; around 100 µM on cHSA. Further, the “binding to native Fgn (ITC)” value in the data set with native Fgn (fibrinogen) is recorded as “not binding to native Fgn at all”. In data set [4] (ITC titration peaks, pH 7.4, 25 °C), the “binding thermodynamics (sign of heat), cFgn” value is listed as “endothermic”. In [4] (cFgn versus native Fgn), the “binding to carbamylated versus native fibrinogen (ITC)” value is given as “binding specificity to carbamylated fibrinogen (cFgn); also recorded: found to bind cFgn over the native protein”. For the same molecule, the “binding thermodynamics (sign of heat), HSA/cHSA” value on cHSA (ITC titration peaks, HSA/cHSA, pH 7.4, 25 °C) is given as “exothermic”. For the same molecule, the “influence of extent of carbamylation on binding affinity” value at cHSA (ITC, cHSA-1, cHSA-2, cHSA-3) is “difference in surface charge did not seem to affect the binding affinity; also recorded: not found to be influenced by the extent of carbamylation”.
Take TPTIAIAQYNKW [cH2-p5]: in [6], the “aqueous solubility (expected)” value is on record as “marginally soluble”.
Take WPARTSAPFTNS [cH2-p3]: in [6], the “aqueous solubility (expected)” value is listed as “marginally soluble”.
Consider TLGLRPVPVATT [cH2-p6 peptide (synthetic)], for which the Kd in [7] is 200 µM.
For the molecule AHPHSDKLVPPR [cH2-p4 peptide (synthetic)], in data set [7], the Kd was determined as 130 µM.
In the case of GSAARTISPSLL [cH2-p1 peptide (synthetic)], the dissociation constant (Kd) in data set [8] and in data set [9] was 1000 µM in each case.

Source of the values: article PMC7860060 (ACS Omega, 2021).
